Assay outcomes as filed in PubChem BioAssay.
Compounds with a hit are over-represented: about 2.5% of the library has one in this group of screens.
NR2E3 ag-1 = agonists of human nuclear receptor NR2E3. GST-NR2E3/biotin-RetCOR TR-FRET, 1536-well. inhibition of corepressor binding, % at 4.78 µM. hit rate 0.12% among 320,000. AID 2300;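 active = percent inhibition above the cutoff of mean plus 3 SD of all tested compounds, set per screening campaign, cut at about 20% in these data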;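 note: 0% = DMSO wells and 100% = biotin wells as full block of FRET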
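Material: NR2E3–RetCOR corepressor complex / Amount: 1.35 nM GST-NR2E3 / Medium: Tris pH 7.5 / Compound: single nominal compound dose of 4.8 µM / Incubation: 5 h at 4 °C / Technique: TR-FRET, Eu(K)-anti-GST donor, streptavidin-D2 acceptor, ex 340, em 617/671 nm / Read-out basis: percent loss of FRET ratio relative to control wells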
NR2E3 ag-2 = agonists of human NR2E3 nuclear receptor | Q9Y5X4 | hit rate 0.35% among 360,000 | CHO-S Gal4-NCOR/VP16-NR2E3 two-hybrid, luciferase | inhibition of corepressor binding, % at 3.98 µM | AID 602229;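 active = inhibition above the mean of all tested compounds plus 3 SD, cut at about 70% in these data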;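 note: 0% = DMSO with NR2E3 transfected cells and 100% = cells lacking NR2E3 construct; higher means lower luciferase signal from less NR2E3 corepressor binding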
ADAM10 inh = inhibitors of human ADAM10; AID 720582; recombinant ADAM10, EDANS/DABCYL FRET peptide cleavage, 3 h; O14672; inhibition, % at 7 µM; hit rate 0.62% among 370,000;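 active = inhibition above a per-campaign cutoff equal to the mean of compounds falling between control-based bounds plus 3 SD, cut at about 20% in these data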;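 note: 0% = DMSO wells while the 100% control is not disclosed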
JMJD2C inh = human JMJD2C demethylase inhibition | Q9H3R0 | GST-JMJD2C(1-420) H3K9me3 demethylation, DELFIA europium | inhibition, % at 2.35 µM | hit rate 0.069% among 330,000 | AID 2099;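 active = more than half of a compound's replicate wells show inhibition beyond 50%, single wells judged on their own value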;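 note: signal counts dimethyl H3K9 product captured on neutravidin plate; 0% = median of DMSO wells and 100% = 0.3 times that DMSO median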
Target sequence (Q9H3R0 1-420 limits assumed): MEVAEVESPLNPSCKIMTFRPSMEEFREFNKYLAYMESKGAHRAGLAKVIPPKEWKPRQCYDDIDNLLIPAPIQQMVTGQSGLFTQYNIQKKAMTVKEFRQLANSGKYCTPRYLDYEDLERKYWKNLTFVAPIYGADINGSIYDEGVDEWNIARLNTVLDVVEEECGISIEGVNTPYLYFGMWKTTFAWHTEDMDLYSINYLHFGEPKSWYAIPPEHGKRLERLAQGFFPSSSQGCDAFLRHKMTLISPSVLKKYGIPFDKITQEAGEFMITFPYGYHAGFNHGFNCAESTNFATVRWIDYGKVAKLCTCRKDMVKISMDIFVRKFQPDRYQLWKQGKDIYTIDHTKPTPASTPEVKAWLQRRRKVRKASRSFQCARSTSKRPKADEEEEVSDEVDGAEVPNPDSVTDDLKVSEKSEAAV
ADAM17 inh = inhibits human ADAM17 | inhibition, % at 6.95 µM | hit rate 0.83% among 370,000 | AID 720648 | recombinant ADAM17, EDANS/DABCYL FRET peptide cleavage | P78536;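 active = inhibition above the mean of compounds lying between control limits plus 3 SD, set per campaign, cut at about 8.5% in these data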;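 note: 0% = DMSO-only wells as the low control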
KLK7 zymogen act = activators of human kallikrein-7 zymogen | P49862 | purified proKLK7, EDANS-DABCYL substrate fluorescence; 100% is mature enzyme control, 0% vehicle | activation, % at 7 µM | hit rate 0.9% among 370,000 | AID 652039;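 active = activation above the mean of all tested compounds plus 3 SD, computed per campaign excluding outliers beyond control limits, cut at about 13% in these data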
Target sequence (P49862 whole entry, looked up): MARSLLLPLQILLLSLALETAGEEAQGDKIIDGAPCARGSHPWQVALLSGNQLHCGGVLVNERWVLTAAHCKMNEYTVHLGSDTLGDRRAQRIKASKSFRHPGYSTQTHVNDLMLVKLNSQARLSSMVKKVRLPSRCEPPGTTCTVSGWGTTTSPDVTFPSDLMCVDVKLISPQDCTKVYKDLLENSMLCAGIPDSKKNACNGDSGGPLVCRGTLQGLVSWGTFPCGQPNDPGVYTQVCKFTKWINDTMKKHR
ADAM10 ctr = ADAM10 inhibition, counter-screen for ADAM17 exosite hits. inhibition, % at 6.95 µM. hit rate 47% among 2,900. AID 743256. shares compounds with ADAM17 inh. recombinant ADAM10, EDANS/DABCYL FRET peptide cleavage, 3 h;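 active = mean inhibition over the triplicate runs exceeds the activity threshold set in the earlier primary screen, cut at about 20% in these data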;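 note: 0% = DMSO wells and 100% = marimastat wells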
ADAM17 confirm = confirmation of inhibitors of human ADAM17; inhibition, % at 6.95 µM; shares compounds with ADAM17 inh; hit rate 65% among 2,900; recombinant ADAM17, EDANS/DABCYL QFRET peptide cleavage;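 active = mean inhibition across replicates above the hit cutoff set in the primary screen, cut at about 8.5% in these data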;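 note: 0% = DMSO wells and 100% = marimastat wells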
Active calls of the source: *.

Screening c1ccc(CSc2nnnn2-c2ccccc2)cc1 returned NR2E3 ag-1 1, NR2E3 ag-2 -19, ADAM10 inh 4, JMJD2C inh -2, ADAM17 inh 7 and KLK7 zymogen act 0.
Screening Cc1cc(Cn2nnnc2-c2ccncc2)cc(C)c1O returned NR2E3 ag-1 2, NR2E3 ag-2 -17, ADAM10 inh 0, JMJD2C inh 7, ADAM17 inh 0 and KLK7 zymogen act -1.
COc1ccc(CCN(C(=O)C(F)(F)F)C(C(=O)NC2CCCCC2)c2cccs2)cc1 (stereo not drawn) was read as NR2E3 ag-1 4, NR2E3 ag-2 3, ADAM10 inh 8, JMJD2C inh -6, ADAM17 inh 3 and KLK7 zymogen act 0.
`O=C(c1ccccc1)c1ccc(OCCO)cc1` gave NR2E3 ag-1 3, NR2E3 ag-2 -6, ADAM10 inh -3, JMJD2C inh -7, ADAM17 inh 0 and KLK7 zymogen act 0.
For CCOC(=O)C1(C)CCCN(C(=O)c2ccc3c(c2)CCO3)C1 (stereo not drawn) the results were NR2E3 ag-2 9, ADAM10 inh -4, ADAM17 inh -3 and KLK7 zymogen act 0.
For CC(CCc1ccccc1)NC(=O)COC(=O)c1cc(NS(=O)(=O)c2ccc(Cl)c([N+](=O)[O-])c2)ccc1O (stereo not drawn) the results were NR2E3 ag-1 3, NR2E3 ag-2 -14, ADAM10 inh 17, JMJD2C inh 5, ADAM17 inh 8.7*, KLK7 zymogen act 0, ADAM10 ctr 31* and ADAM17 confirm 19*.
CCOC(=O)[C@]12CCCCC/C=C\1N(CCc1ccc(Cl)cc1)C(=O)[C@H]2CC(=O)NCc1ccc(C)o1 was read as ADAM10 inh 5, ADAM17 inh 9.4*, KLK7 zymogen act 0, ADAM10 ctr 5 and ADAM17 confirm 3.
Screening O=C(CN1CCN(c2nc(-c3ccccc3)cs2)CC1)Nc1ccc(F)cc1F returned ADAM10 inh 13, ADAM17 inh 5 and KLK7 zymogen act 0.
CN(c1ccc(C(=O)Nc2ccc3c(c2)OCCO3)cc1)S(C)(=O)=O was read as NR2E3 ag-1 1, NR2E3 ag-2 -94, ADAM10 inh 10, JMJD2C inh -5, ADAM17 inh 9.4*, KLK7 zymogen act 0, ADAM10 ctr 1 and ADAM17 confirm 2.
Screening NC(CCc1ccccc1)c1csc(NC(=O)NCCc2ccccc2)n1 (stereo not drawn) returned NR2E3 ag-2 9, ADAM10 inh 1, ADAM17 inh 0 and KLK7 zymogen act 1.
C=CCN=C1NC(c2ccccc2)C(C(=O)OC)=C(C)N1Cc1cccc(C(F)(F)F)c1 (stereo not drawn) was read as ADAM10 inh -9, ADAM17 inh -6 and KLK7 zymogen act 0.
CCN(CC)c1ccc(NC(=O)c2cc3c(C)nn(-c4ccccc4)c3s2)cc1 was read as ADAM10 inh 19, ADAM17 inh 13*, KLK7 zymogen act -8, ADAM10 ctr 6 and ADAM17 confirm 10*.
For CN(c1ccccc1)S(=O)(=O)c1cccc(C(=O)Nc2cccc(C(=O)NC3CC3)c2)c1 the results were NR2E3 ag-2 12, ADAM10 inh 2, ADAM17 inh 9.2*, KLK7 zymogen act 1, ADAM10 ctr 3 and ADAM17 confirm 3.
`C/C(CC(=O)Nc1ccc(OCc2ccccc2)cc1)=N\NC(=O)C(=O)Nc1cccc(C)c1` gave NR2E3 ag-1 0, NR2E3 ag-2 -24, ADAM10 inh 12, JMJD2C inh -1, ADAM17 inh 11*, KLK7 zymogen act 0, ADAM10 ctr 1 and ADAM17 confirm 3.
For Cc1ccc(-c2cc(C(=O)N3CCCCC3)c3ccccc3n2)cc1C the results were NR2E3 ag-1 -3, NR2E3 ag-2 -33, ADAM10 inh -216, JMJD2C inh -2, ADAM17 inh -67 and KLK7 zymogen act -1.
For CCOc1ccc(NS(=O)(=O)c2cc(NC(=O)CCC(=O)c3cccs3)ccc2Cl)cc1 the results were NR2E3 ag-1 3, NR2E3 ag-2 -37, ADAM10 inh 14, JMJD2C inh -2, ADAM17 inh 9.1*, KLK7 zymogen act -1, ADAM10 ctr 18 and ADAM17 confirm 10*.
Screening COc1ccc(N(C)S(=O)(=O)c2cccc(C(=O)Nc3nc(C)cs3)c2)cc1 returned NR2E3 ag-1 1, NR2E3 ag-2 -1, ADAM10 inh -2, JMJD2C inh -8, ADAM17 inh 3 and KLK7 zymogen act -1.
`Cn1cccc1C(=O)NC1CCCCCC1` gave NR2E3 ag-1 2, NR2E3 ag-2 -61, ADAM10 inh 0, ADAM17 inh -1 and KLK7 zymogen act 1.
`Cc1cc(Oc2ccccc2)nc(N)n1` gave NR2E3 ag-1 1, NR2E3 ag-2 -6, ADAM10 inh 3, JMJD2C inh -5, ADAM17 inh 2 and KLK7 zymogen act -1.
`Cc1ccc(S(=O)(=O)Nc2nc(C)c(NC(=O)OCCCl)s2)cc1` gave NR2E3 ag-1 7, NR2E3 ag-2 -3, ADAM10 inh 0, JMJD2C inh 23, ADAM17 inh 8.9*, KLK7 zymogen act -1, ADAM10 ctr 3 and ADAM17 confirm 6.
`Cc1nc(C)c(-c2nnc(-c3ccc(C(C)(C)C)cc3)o2)cc1C(=O)NN` gave NR2E3 ag-1 -1, NR2E3 ag-2 -3, ADAM10 inh 13, JMJD2C inh -2, ADAM17 inh 10*, KLK7 zymogen act 0, ADAM10 ctr 2 and ADAM17 confirm 5.
`O=C(COC(=O)C1CCN(S(=O)(=O)c2ccc3c(c2)OCCO3)CC1)Nc1ccc(C(F)(F)F)cc1` gave NR2E3 ag-1 -3, NR2E3 ag-2 0, ADAM10 inh 13, JMJD2C inh 6, ADAM17 inh 8.7*, KLK7 zymogen act 0, ADAM10 ctr 13 and ADAM17 confirm 11*.
For CCc1ccc2c(c1)NC(=O)C2(C)Cc1ccc(Cl)s1 (stereo not drawn) the results were NR2E3 ag-2 -19, ADAM10 inh 13, ADAM17 inh 5 and KLK7 zymogen act 0.
